FGF22 binding: binders of human FGF22 protein, primary screen, FGF22 synaptogenesis inhibitor project, biophysical, thermal shift, single point. 340,000 tested, 1.5% active. recombinant FGF22 thermal shift, SYPRO orange fluorescence; percent of sucrose octasulfate shift, DMSO zero. activity (Tm shift, normalised), % at 9.99 µM. AID 651658, 2012;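 active = mean Tm shift, scaled 0 neutral to 100 positive control, at about 1.3% or above, every replicate too, limit read from the data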
Target sequence (Q9HCT0 whole entry, looked up): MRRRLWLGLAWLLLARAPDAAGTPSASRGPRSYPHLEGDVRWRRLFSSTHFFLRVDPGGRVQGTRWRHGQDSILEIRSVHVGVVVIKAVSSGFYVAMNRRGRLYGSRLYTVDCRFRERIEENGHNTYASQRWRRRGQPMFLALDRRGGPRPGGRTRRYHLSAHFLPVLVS
ARNT TACC3 PPI: disruptors of ARNT/TACC3 protein interaction, primary screen, biochemical, AlphaScreen, single concentration | AID 623870, 2012 | Transforming acidic coiled-coil-containing protein 3 (Homo sapiens), Q9Y6A5 | AlphaScreen His-ARNT PAS-B/GST-TACC3 binding, luminescence; TACC3 fragment carries E629A point mutation | 390,000 tested, 0.66% active | inhibition, % at 9.99 µM;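 active = mean inhibition of replicates at least 50% and at least half of replicates each reaching 50%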;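 note: 0% = complete ARNT plus TACC3 wells and 100% = ARNT alone without TACC3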
XiGFP reactiv: activators of inactive X chromosome reactivation, primary screen, imaging, XiGFP fibroblasts, GFP high-content imaging, set 2; AID 743238, 2013; XiGFP mouse fibroblasts, % GFP-positive cells imaging, 3 d; cells co-treated with 5-aza-dC sensitizer; scaled so ellipticine positive control = 100%; activation, % at 7.58 µM; 360,000 tested, 0.055% active;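 active = mean normalized replicate activation at least 10% and every replicate at or above 10%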;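 note: 0% = median of on-plate neutral control wells and 100% = ellipticine 6 µM median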
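Assay system: SV40-immortalized XiGFP fibroblast cells, line 68-5-11; buffer or medium: DMEM plus 5-aza-dC sensitizer; compound: one concentration, pinned; timing: compounds 3 days, fix/stain 15 min at room temperature; benchmarks: positive control ellipticine, 6 µM final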
SIRT5 block: SIRT5 desuccinylase inhibitors, primary screen, biochemical, fluorescence imaging, single point, set 5 | 330,000 tested, 1.1% active | Purified SirT5, succinyl-peptide AMC, trypsin-coupled fluorescence | AID 652115, 2013 | inhibition, % at 15 µM | NAD-dependent protein deacylase sirtuin-5, mitochondrial (Homo sapiens), Q9NXA8; in the data active = inhibition above about 15%
Target sequence (Q9NXA8 whole entry, looked up): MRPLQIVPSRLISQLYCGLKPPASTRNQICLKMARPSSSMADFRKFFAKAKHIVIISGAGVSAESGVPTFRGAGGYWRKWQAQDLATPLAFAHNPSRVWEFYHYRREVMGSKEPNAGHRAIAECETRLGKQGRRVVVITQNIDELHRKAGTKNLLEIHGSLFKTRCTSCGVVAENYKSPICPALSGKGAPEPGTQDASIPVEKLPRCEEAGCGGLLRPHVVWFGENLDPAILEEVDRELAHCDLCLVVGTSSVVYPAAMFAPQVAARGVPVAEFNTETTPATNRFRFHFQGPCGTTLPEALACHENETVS
FN deposition inh: inhibitors of fibronectin matrix deposition, primary screen, AH1F cells, Alexa488-fibronectin fluorescence, plate reader | AH1F fibroblasts, overnight | inhibition, % at 12.6 µM | 350,000 tested, 0.086% active | AID 743247, 2014;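 active = mean inhibition across replicates of 30% or more, regardless of how many single replicates reach that level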;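 note: positive control wells lacked labelled fibronectin entirely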
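Assay system: AH1F fibroblasts / Quantity: 10000 cells per well / Medium: DMEM plus 2% serum, read in PBS / Reagent: labelled fibronectin 24 nM / Dosing: single dose, pinned / Times: 1 h cell attachment, overnight exposure to compound and label / Signal: fluorescence, ex 485 nm, em 525 nm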
DENV2 CPE rescue: inhibitors of DENV2 cytopathic effect, primary screen, cell-based, plate reader, single concentration | DENV2-infected cells, cytopathic effect rescue | 350,000 tested, 1.7% active | CPE inhibition, % at 9.99 µM; in the data active = CPE inhibition above about 20%, passing the limit was not always enough; tested in BHK-21 cells;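 note: 0% = median of neutral control wells and 100% = median of positive control wells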
An asterisk follows results filed as active; / = no result shown; ! = not confirmed by another sample. Compounds with a hit are over-represented: about 3.8% of the library has one in this group of screens.

SMILES	FGF22 binding	ARNT TACC3 PPI	XiGFP reactiv	SIRT5 block	FN deposition inh	DENV2 CPE rescue
CO[C@H]1CN(C)C(=O)c2ccc(NC(=O)Nc3cc(F)ccc3F)cc2OC[C@@H](C)NC[C@H]1C	0	-3	0	1	2	-9
Cc1ccc(-c2cnc3c(c2)C(=O)N([C@H](C)CO)C[C@H](C)[C@H](CN(C)C(=O)c2cccnc2)O3)cc1	0	0	0	1	/	7
O=C(O)C1=C2C(=O)Nc3cccc(c32)C2(C1)C(=O)Nc1ccccc12 (stereo not given)	0	/	0	35*	7	14
Cc1ccc(S(=O)(=O)N(C)C[C@@H]2OCCCC[C@H](C)Oc3ccc(NS(=O)(=O)c4ccccc4)cc3C(=O)N([C@H](C)CO)C[C@H]2C)cc1	-1	-6	0	18*	-19	2
COc1ccc(C(=O)NCc2cc(C)nc3ccccc23)cc1OC	0	2	0	3	3	-12
CCOC(=O)C1=C(C)N(CCCC(=O)O)C(=O)NC1c1ccc(OC)cc1 (stereo not given)	0	-5	0	/	1	3
COc1ccc(CN(C)C[C@H]2Oc3ccc(NS(=O)(=O)c4ccc(Cl)cc4)cc3C(=O)N([C@H](C)CO)C[C@@H]2C)cc1	1	13	0	4	-7	-2
O=C(NCCN1CCOCC1)c1ccccc1-c1ccccc1	/	/	/	/	5	/
Cc1noc(C)c1NC(=O)N(C)C[C@@H]1Oc2ncc(Br)cc2C(=O)N([C@@H](C)CO)C[C@H]1C	0	30	0	30*!	-6	-3
O=C(Cn1cc2c(n1)CCCCC2)NC1CCN(Cc2ccccc2)CC1	43*	0	0	/	4	7
CCCN1C[C@@H](C)[C@H](OC)CN(C)C(=O)c2cc(NC(=O)c3cnccn3)ccc2OC[C@@H]1C	0	0	0	3	-10	1
COc1cccc(S(=O)(=O)Nc2ccc3c(c2)[C@H]2C[C@@H](CC(=O)N4CCCCC4)O[C@H](CO)[C@H]2O3)c1	0	2	0	-4	/	-2
CO[C@@H]1CN(C)C(=O)c2ccc(NS(=O)(=O)CC(F)(F)F)cc2OC[C@@H](C)N(CC2CCCCC2)C[C@H]1C	0	0	0	1	-21	7
C[C@H](CO)N1C[C@H](C)[C@H](CN(C)C(=O)Nc2ccc3c(c2)OCO3)Oc2c(NS(=O)(=O)c3ccc(F)cc3)cccc2C1=O	0	2	0	-4	/	-9
COc1ccc(CN2C[C@H](C)[C@@H](OC)CN(C)C(=O)c3cc(NC(=O)c4nc5ccccc5s4)ccc3OC[C@@H]2C)cc1	0	15	0	/	-12	31*
COc1ccc(Br)cc1/C=N/NC(=O)CNC(=O)C1COc2ccccc2O1 (stereo not given)	0	-8	0	1	-10	0
CC=Cc1ccc2n(c1=O)C[C@H]1[C@H](CO)[C@@H](C(=O)NCC(F)(F)F)[C@@H]2N1C(=O)C1CC1 (mixture of isomers)	0	16	0	-15	/	59*
CCCN1[C@H](C(=O)N2CCOCC2)[C@@H](CO)[C@@H]2Cn3c(ccc(-c4ccccc4)c3=O)[C@@H]21	0	0	0	3	/	-9
c1ccc(-c2nc(N3CCCCCC3)c3ccccc3n2)nc1	/	76*	/	/	/	/
Cc1ccc(S(=O)(=O)N(c2nc(NC(C)C)nc(NC(C)C)n2)n2cnnc2)cc1	0	-2	0	-1	0	24*
C[C@H]1CN([C@@H](C)CO)C(=O)c2cc(C#CC3CCCCC3)cnc2O[C@H]1CN(C)C(=O)NC1CCCC1	1	-3	0	10	5	-13
Cc1ccc(NC(=O)n2ccc(-c3ccc(-n4ccnc4)cc3)n2)cc1	0	/	0	17*	0	-5
COC(=O)CN1C(=S)N(c2ccc(F)cc2)C(=O)C1CC(=O)Nc1ccc(OC)cc1 (stereo not given)	0	-5	0	-6	-10	-3
O=C(NCCCO)c1ccc2nc(-c3ccco3)c(-c3ccco3)nc2c1	43*	47*	0	15*	-3	-1
CN1/C(=C\C=C2/SC(=S)N(CC(=O)O)C2=O)C(C)(C)c2ccccc21	0	3	0	2	-12	-1
SMILES	FGF22 binding	ARNT TACC3 PPI	XiGFP reactiv	SIRT5 block	FN deposition inh	DENV2 CPE rescue
C[C@H](CO)N1C[C@H](C)[C@H](CN(C)C(=O)Nc2ccc(-c3cccs3)cc2)OCc2cn(nn2)CCCC1=O	1	-4	0	3	-3	-2
C#CCOCCOCCOCCNc1nc(N2CCN(C(=O)[C@H](CCCN=C(N)N)n3cc(C(N)[C@@H](C)CC)nn3)CC2)nc(N2CCN(C(=O)[C@H](CC(N)=O)n3cc([C@@H](N)C(C)C)nn3)CC2)n1 (stereo not given in full)	0	14	0	/	5	37*
Cc1cc[n+](C(C)C(=O)c2ccc(-c3ccccc3)cc2)cc1 (stereo not given)	0	-1	0	3	-9	8
CCC(=O)Nc1ccc2c(c1)C(=O)N(C)C[C@@H](OC)[C@@H](C)CN(Cc1ccccc1F)[C@@H](C)CO2	0	0	1	5	-3	5
C[C@H](CO)N1C[C@H](C)[C@@H](CN(C)C(=O)c2ccc3c(c2)OCO3)Oc2cc(C#Cc3ccccc3F)ccc2S1(=O)=O	0	25	-1	11	/	0
S=C(Nc1ccc(Oc2ccccc2)cc1)N1CCN(c2ccccn2)CC1	43*	-5	0	0	12	2
COCC#Cc1ccc2c(c1)O[C@@H](CN(C)Cc1ccncc1)[C@H](C)CN([C@H](C)CO)S2(=O)=O	0	-10	-1	-4	-11	20*
CO[C@H]1CN(C)C(=O)c2ccc(NC(=O)Nc3cccc(F)c3)cc2OC[C@@H](C)N(C(C)=O)C[C@@H]1C	/	/	0	/	3	/
Cc1cc(=O)oc2c(C)c(OC(C)C(=O)NC(Cc3c[nH]c4ccc(O)cc34)C(=O)O)ccc12 (stereo not given)	0	1	/	0	/	77*
CCC(=O)N1CCC2(CC1)CN(S(=O)(=O)c1ccccc1)[C@@H](CO)c1[nH]c3cc(OC)ccc3c12	0	/	0	2	/	28*
CCN(CC)P(=O)(Nc1ccccc1Br)c1ccc(N(C)C)cc1NC(=O)c1ccco1 (stereo not given)	44*	0	0	0	-7	0
CC(C)NC(=O)Nc1ccc2c(c1)C(=O)N([C@@H](C)CO)C[C@@H](C)[C@@H](CN(C)C(=O)C1CCCCC1)OCCCC[C@H](C)O2	0	12	0	-1	-4	6
NC(=O)COC(=O)/C=C/c1cccc(Br)c1	43*	0	0	0	1	/
C[C@@H]1CN([C@H](C)CO)C(=O)Cc2cc(N(C)C)ccc2O[C@@H]1CN(C)S(=O)(=O)c1cn(C)cn1	0	-4	-1	-3	-2	-2
O=C(c1cccs1)N1CCN=C1SCc1ccccc1F	43*	-5	0	-3	-1	4

Bioassay records: PubChem BioAssay, Broad Institute
